≈ marks a conversion by molar mass, not a printed value.
Legend:
[1] = system: Staphylococcus aureus; assay: Minimum inhibitory concentration (MIC) against gram positive bacteria Staphylococcus aureus UC-76.; assay type: functional; conditions: Staphylococcus aureus; read-out: MIC
Summary of the method: (§1)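 MICs were determined by standard broth microtitration against 11 Gram-positive and Gram-negative organisms, in µg/mL. Values come from duplicate or triplicate experiments and are accurate to ±50%.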

[2] = system: Streptococcus pyogenes; assay: Minimum inhibitory concentration (MIC) against gram positive bacteria Streptococcus pyogenes C-203.; assay type: functional; conditions: Streptococcus pyogenes; read-out: MIC; summary of the method: as §1
[3] = system: Streptococcus pyogenes; assay: In vivo efficacy (orally) against Streptococcus pyogenes C-203 in mouse protection test; assay type: functional; conditions: Streptococcus pyogenes, po; read-out: PD50
Summary of the method: (§2)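 Acute lethal systemic infections in female Charles River CD-1 mice. A single dose was given at challenge, orally by gavage or by subcutaneous injection. PD50 (median protective dose, mg/kg) was determined.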

[4] = system: Escherichia coli; assay: Minimum inhibitory concentration (MIC) against gram negative bacteria Escherichia coli H-560.; assay type: functional; conditions: Escherichia coli; read-out: MIC; summary of the method: as §1
[5] = species on record: Mus musculus; assay: Dose required to induce phototoxic reaction in 50% of mice by probit method at different dosage forms.; assay type: functional
[6] = system: Pseudomonas aeruginosa; assay: Minimum inhibitory concentration (MIC) against gram negative bacteria Pseudomonas aeruginosa UI-18.; assay type: functional; conditions: Pseudomonas aeruginosa; read-out: MIC; summary of the method: as §1
[7] = species on record: Mus musculus; assay: Number of mice which show positive phototoxic reaction.; assay type: functional
Summary of the method: (§3)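 Phototoxic skin reaction test in depilated female CD-1 mice. A single oral dose (gavage) or subcutaneous dose was given, followed 1 h later by 3 h of UVA exposure (320–400 nm). The regimen was repeated for up to 4 consecutive days, with initial doses of 30, 100 and 300 mg/kg. PTD50 was derived by the probit method. The first day of positive reaction and the no-effect dose were taken from the raw data.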

[8] = system: Escherichia coli; assay: In vivo efficacy in mouse protection test in Escherichia coli Vogel dose administered orally by gavage.; assay type: functional; conditions: Escherichia coli, po; read-out: PD50; summary of the method: as §2
[9] = Minimum inhibitory concentration (MIC) against gram negative bacteria Prot. rettgeri M-1771.; assay type: functional, Providencia rettgeri; conditions: Providencia rettgeri; read-out: MIC; summary of the method: as §1
[10] = system: Klebsiella pneumoniae; assay: Minimum inhibitory concentration (MIC) against gram negative bacteria Klebsiella pneumoniae MGH-2.; assay type: functional; conditions: Klebsiella pneumoniae; read-out: MIC; summary of the method: as §1
[11] = system: Mus musculus; assay: Maximum tolerance dose was measured for phototoxic skin reaction by po administration; assay type: functional
[12] = system: Streptococcus pneumoniae; assay: Minimum inhibitory concentration (MIC) against gram positive bacteria Streptococcus pneumoniae SV-1.; assay type: functional; conditions: Streptococcus pneumoniae; read-out: MIC; summary of the method: as §1
[13] = species on record: Mus musculus; assay: Days of the first positive reaction in […] mice.; assay type: functional; summary of the method: as §3
[14] = system: Escherichia coli; assay: In vivo efficacy in mouse protection test in Escherichia coli Vogel administered by subcutaneous injection.; assay type: functional; conditions: Escherichia coli, sc; read-out: PD50; summary of the method: as §2
[15] = system: Escherichia coli; assay: Minimum inhibitory concentration (MIC) against gram negative bacteria Escherichia coli Vogel.; assay type: functional; conditions: Escherichia coli; read-out: MIC; summary of the method: as §1
[16] = species on record: Mus musculus; assay: Dose which has no effect to induce phototoxic reaction in 50% of mice by probit method.; assay type: functional
[17] = system: Enterobacter cloacae; assay: Minimum inhibitory concentration (MIC) against gram negative bacteria Enterobacter cloacae MA-2646.; assay type: functional
[18] = system: Streptococcus pyogenes; assay: In vivo efficacy (s.c.) against Streptococcus pyogenes C-203 in mouse protection test; assay type: functional; conditions: Streptococcus pyogenes, sc; read-out: PD50; summary of the method: as §2
[19] = system: Staphylococcus aureus; assay: Minimum inhibitory concentration (MIC) against gram positive bacteria Staphylococcus aureus H-228.; assay type: functional; conditions: Staphylococcus aureus; read-out: MIC; summary of the method: as §1
[20] = system: Enterococcus faecalis; assay: Minimum inhibitory concentration (MIC) against gram positive bacteria Streptococcus faecalis MGH-2.; assay type: functional; conditions: Enterococcus faecalis; read-out: MIC; summary of the method: as §1
[21] = system: Streptococcus pneumoniae; assay: In vivo efficacy (orally) against Streptococcus pneumoniae SV-1 in mouse protection test; assay type: functional; conditions: Streptococcus pneumoniae, po; read-out: PD50; summary of the method: as §2
[22] = system: Pseudomonas aeruginosa; assay: In vivo efficacy (s.c.) against Pseudomonas aeruginosa in mouse protection test; assay type: functional; conditions: Pseudomonas aeruginosa, sc; read-out: PD50; summary of the method: as §2
[23] = Number of mice which show positive phototoxic reaction in 15 mice; assay type: functional, Mus musculus; summary of the method: as §3
[24] = system: Streptococcus pneumoniae; assay: In vivo efficacy (s.c.) against Streptococcus pneumoniae SV-1 in mouse protection test; assay type: functional; conditions: Streptococcus pneumoniae, sc; read-out: PD50; summary of the method: as §2
[25] = system: Pseudomonas aeruginosa; assay: In vivo efficacy (orally) against Pseudomonas aeruginosa in mouse protection test; assay type: functional; conditions: Pseudomonas aeruginosa, po; read-out: PD50; summary of the method: as §2
[26] = species on record: Mus musculus; assay: Dose required to induce phototoxic reaction in 50% of mice by […] reactions at different dosage forms; assay type: functional
Summary of the method: (§4)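 Depilated female CD-1 mice got a single oral (gavage) or subcutaneous dose, then UVA (320–400 nm) exposure for 3 h starting 1 h post-dose. This was repeated for up to 4 consecutive days. Initial doses were 30, 100 and 300 mg/kg. PTD50 was derived by probit. First day of positive reaction and no-effect dose were taken from the raw data.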

[27] = Days of the first positive reaction in […] mice; assay type: functional, Mus musculus; summary of the method: as §4
[28] = species on record: Mus musculus; assay: Number of mice which show positive phototoxic reaction in 5 mice; assay type: functional

SMILES	MIC [1]	MIC [2]	ED50 [3]	MIC [4]	PTD50 [5]	MIC [6]	No. of pos rxns [7]	ED50 [8]	MIC [9]	MIC [10]	MTD [11]	MIC [12]	Day of first positve reaction [13]	ED50 [14]	MIC [15]	No effect dose [16]	MIC [17]	ED50 [18]	MIC [19]	MIC [20]	also measured
NC1CCCN(c2cc3c(cc2F)c(=O)c(C(=O)O)cn3C2CC2)C1 (stereo not drawn)	0.05 µg/mL (≈ 0.145 µM)	0.1 µg/mL (≈ 0.29 µM)	> 50 mg/kg	0.1 µg/mL (≈ 0.29 µM)	>100 mg/kg	0.8 µg/mL (≈ 2.32 µM)	0	15 mg/kg	0.8 µg/mL (≈ 2.32 µM)	0.2 µg/mL (≈ 0.579 µM)	100 mg/kg	0.2 µg/mL (≈ 0.579 µM)	0	1.4 mg/kg	0.1 µg/mL (≈ 0.29 µM)	100 mg/kg	0.1 µg/mL (≈ 0.29 µM)	8 mg/kg	0.8 µg/mL (≈ 2.32 µM)	0.2 µg/mL (≈ 0.579 µM)	–
NC1CCN(c2c(F)cc3c(=O)c(C(=O)O)cn(C4CC4)c3c2F)C1 (stereo not drawn)	0.025 µg/mL (≈ 0.0716 µM)	0.05 µg/mL (≈ 0.143 µM)	7.5 mg/kg	0.003 µg/mL (≈ 0.00859 µM)	4.2 mg/kg	0.1 µg/mL (≈ 0.286 µM)	–	0.9 mg/kg	0.1 µg/mL (≈ 0.286 µM)	0.025 µg/mL (≈ 0.0716 µM)	6 mg/kg	0.1 µg/mL (≈ 0.286 µM)	3	0.2 mg/kg	0.025 µg/mL (≈ 0.0716 µM)	3 mg/kg	0.013 µg/mL (≈ 0.0372 µM)	2.3 mg/kg	0.05 µg/mL (≈ 0.143 µM)	0.1 µg/mL (≈ 0.286 µM)	ED50 [21]: 15 mg/kg; ED50 [22]: 3 mg/kg; No. of pos rxns [23]: 15; ED50 [24]: 5.5 mg/kg; ED50 [25]: 6.5 mg/kg
NC1CCCN(c2c(F)cc3c(=O)c(C(=O)O)cn(C4CC4)c3c2F)C1 (stereo not drawn)	0.025 µg/mL (≈ 0.0688 µM)	0.1 µg/mL (≈ 0.275 µM)	32 mg/kg	0.2 µg/mL (≈ 0.55 µM)	>100 mg/kg	0.2 µg/mL (≈ 0.55 µM)	0	4.7 mg/kg	0.2 µg/mL (≈ 0.55 µM)	0.2 µg/mL (≈ 0.55 µM)	100 mg/kg	0.1 µg/mL (≈ 0.275 µM)	0	1.4 mg/kg	0.2 µg/mL (≈ 0.55 µM)	100 mg/kg	0.2 µg/mL (≈ 0.55 µM)	3.4 mg/kg	0.1 µg/mL (≈ 0.275 µM)	0.1 µg/mL (≈ 0.275 µM)	–
O=C(O)c1cn(C2CC2)c2c(F)c(N3CCNCC3)c(F)cc2c1=O	0.1 µg/mL (≈ 0.286 µM)	0.8 µg/mL (≈ 2.29 µM)	33 mg/kg	0.013 µg/mL (≈ 0.0372 µM)	–	0.2 µg/mL (≈ 0.573 µM)	–	0.45 mg/kg	0.1 µg/mL (≈ 0.286 µM)	0.05 µg/mL (≈ 0.143 µM)	100 mg/kg	0.8 µg/mL (≈ 2.29 µM)	–	0.26 mg/kg	0.05 µg/mL (≈ 0.143 µM)	100 mg/kg	0.025 µg/mL (≈ 0.0716 µM)	8.9 mg/kg	0.4 µg/mL (≈ 1.15 µM)	0.4 µg/mL (≈ 1.15 µM)	ED50 [21]: 59 mg/kg; ED50 [22]: 2.5 mg/kg; PTD50 [26]: 171 mg/kg; Day of first positve reaction [27]: 0; ED50 [24]: 29 mg/kg; ED50 [25]: 6.6 mg/kg; No. of pos rxns [28]: 0
